Only some compounds are listed: those with a hit (about 2.3% of all), similar ones and a draw of the others.
PREPL inh: inhibitors of human prolyl oligopeptidase-like enzyme PREPL; recombinant PREPL, fluorescence polarization activity-based probe; AID 2751; inhibition, % at 5.96 µM; hit rate 0.68% among 320,000; Q4J6C6; in the data active = inhibition above about 43%;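 also: 0% = enzyme with DMSO and 100% = wells lacking enzyme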
PP1 counter: counter-screen for PP5 inhibitors: inhibitors of human PP1-alpha; purified PP1alpha, OMFP fluorescence; inhibition, % at 6.7 µM; hit rate 0.9% among 320,000;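 active = inhibition above the mean inhibition of all tested compounds plus 3 SD, computed separately for each screening campaign, cut at about 15% in these data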
UCH37 DUB inh: human UCH37 deubiquitinating enzyme inhibition; Q9Y5K5; purified proteasome/UCH37, Ub-AMC cleavage fluorescence; inhibition, % (concentration not given with the values); hit rate 0.33% among 330,000;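 active = mean inhibition over replicate wells above about 20%, limit read from the data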;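 also: 0% = compound-free wells with enzyme and 100% = wells lacking proteasome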
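system = Proteasome-associated human UCH37 deubiquitinase | amount = 0.15 nM proteasome as dispensed | medium = pH 7.4 Tris-HCl (50 mM) with ovalbumin, ATP-MgCl2, DTT | incubation = 30 min preincubation with enzyme, 25 min cleavage at room temperature | detection = AMC fluorescence 355/460 nm | read-out basis = percent inhibition | controls = no-proteasome and no-compound wells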
UBC13 inh: blocks human UBC13 polyubiquitin chain formation | hit rate 0.47% among 330,000 | inhibition, % at 20 µM | TR-FRET | AID 485273 | P61088; in the data active = inhibition above about 45%, passing the limit was not always enough; inconclusive = no clear call, values can overlap the other calls
CTSL1 counter: counter-screen for PFM18AAP inhibitors: inhibitors of F. hepatica cathepsin L1; recombinant F. hepatica cathepsin L1, Z-Leu-Arg-MCA fluorescence; inhibition, % at 5.96 µM; hit rate 0.49% among 300,000; AID 1906;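 active = inhibition above the mean of all tested compounds plus 3 SD, set per screening campaign, cut at about 17% in these data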;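 also: 0% = plate median of test compound wells and 100% = 1 µM Z-Phe-Ala-diazomethylketone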
PP5 primary: inhibitors of human protein phosphatase 5 (PP5); hit rate 0.18% among 320,000; purified PP5c, OMFP substrate fluorescence; AID 1987; inhibition, % at 6.7 µM;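 active = inhibition above the campaign's mean inhibition across all tested compounds plus 3 SD, cut at about 9.5% in these data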;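 also: 0% = DMSO only and 100% = 100 µM cantharidin control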
Target sequence (P53041 whole entry, looked up): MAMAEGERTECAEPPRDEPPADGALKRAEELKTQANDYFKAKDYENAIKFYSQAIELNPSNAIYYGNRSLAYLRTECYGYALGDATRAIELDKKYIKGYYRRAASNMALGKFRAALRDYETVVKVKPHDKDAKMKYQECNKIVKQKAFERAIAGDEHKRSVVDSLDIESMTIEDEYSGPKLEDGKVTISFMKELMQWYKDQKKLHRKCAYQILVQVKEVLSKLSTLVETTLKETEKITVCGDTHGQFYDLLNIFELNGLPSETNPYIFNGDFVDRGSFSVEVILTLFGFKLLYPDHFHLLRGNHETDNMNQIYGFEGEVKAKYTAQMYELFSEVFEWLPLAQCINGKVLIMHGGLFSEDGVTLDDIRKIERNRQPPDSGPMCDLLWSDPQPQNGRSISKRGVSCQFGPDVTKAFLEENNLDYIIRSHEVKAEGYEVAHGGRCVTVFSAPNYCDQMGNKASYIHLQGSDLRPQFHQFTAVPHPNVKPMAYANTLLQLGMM
Numbers without * were called inactive; ? = inconclusive; . = not tested or not shown.

SMILES	PREPL inh	PP1 counter	UCH37 DUB inh	UBC13 inh	CTSL1 counter	PP5 primary
COC(=O)c1ccc(NC(=O)C2C3C=CC(C3)C2C(=O)O)cc1 (stereo not given)	13	2	3	-7	-5	-4
COc1ccccc1C(CCNCc1ccc(N(C)C)cc1)c1ccc(OC(C)C)cc1 (stereo not given)	18	16*	4	32	2	1
CC(=O)Nc1ccc(NC(=S)NC(=O)C2CC2)cc1	-6	2	.	-2	30*	2
NC(=S)N/N=C/c1ccc(-c2cccc([N+](=O)[O-])c2)o1	28	-4	.	-6	25*	0
COc1cc(C=NNC(=O)COc2cccc(F)c2)ccc1OS(=O)(=O)c1ccc(C)cc1	.	.	7	.	.	.
O=C(OCc1ccccc1)c1cccnc1Cl	-7	1	3	3	-4	1
COC(=O)NN=Cc1ccc(-c2cc(Cl)c(Cl)cc2Cl)o1	.	.	-2	.	.	.
c1ccc(Oc2nnc(-c3cccs3)c3ccccc23)cc1	12	16*	5	-6	5	1
CC(=NNC(=O)c1cccc(C)c1)c1c(O)cc(C)oc1=O	.	.	8	.	.	.
CCCCn1c(-c2cccc3ccccc23)nc2cc3[nH]c(=O)c(C(C)C)nc3cc21	23	16*	-17	5	3	4
CC(=NNc1nc(N2CCOCC2)nc(N2CCOCC2)n1)c1cccc([N+](=O)[O-])c1	.	.	3	.	.	.
O=C(CN1C(=O)COc2ccccc21)N1CCCc2ccccc21	6	-1	-3	6	-1	1
O=C1c2ccccc2COc2ccc(O)cc21	3	-4	6	-2	21*	1
O=C(Nc1nc2c(s1)CCCC2)c1cccnc1	7	2	6	-13	5	1
COc1cccc(C=NNC(=O)Cn2cnc3c2c(=O)n(C)c(=O)n3C)c1	.	.	5	.	.	.
O=C(CN(c1cccc([N+](=O)[O-])c1)S(=O)(=O)c1ccccc1)NCc1ccccc1	-2	0	0	13	0	2
O=C(CSc1c[nH]c2ccccc12)NC1CCCC1	4	-3	6	8	-4	2
COc1ccccc1-c1nnc(SCC(=O)c2ccc(C3CCCCC3)cc2)n1Cc1ccco1	-13	17*	3	0	-2	1
COc1ccc(C(=O)CCC(=O)N2CCN(c3ccc([N+](=O)[O-])cc3)CC2)cc1	-13	16*	5	-9	8	0
Cn1c(CS/C(N)=N/N=C/c2ccccc2)c(Br)c(=O)n1-c1ccccc1	15	-5	.	4	37*	0
NC(=O)C1CCN(C2=C(NS(=O)(=O)c3ccccc3)C(=O)c3ccccc3C2=O)CC1	-1	-1	16	-88	0	1
O=C(NN=Cc1ccco1)c1cc(Br)ccc1OCc1ccccc1	.	.	3	.	.	.
CC1CCN(C(=O)c2[nH]cnc2C(=O)NCc2ccc(CNC(=O)OC(C)(C)C)cc2)CC1	3	0	28*	16	.	0
COc1ccc(Cl)cc1C(Nc1cccnc1)c1ccc2cccnc2c1O (stereo not given)	-11	17*	0	-7	-1	-1
O=C(COC(=O)c1ccc([N+](=O)[O-])o1)NC1CCCc2ccccc21 (stereo not given)	30	.	20*	-1	.	.
SMILES	PREPL inh	PP1 counter	UCH37 DUB inh	UBC13 inh	CTSL1 counter	PP5 primary
O=c1[nH]c(/C=C\c2ccc(O)c(Cl)c2)nc(O)c1[N+](=O)[O-]	7	4	21*	-35	9	1
O=C(O/N=C/c1ccc2c(c1)OCO2)c1ccccc1Cl	55*	-4	.	1	-2	5
Cc1nn(-c2ccccc2)c2[nH]c(=O)c(CNCc3ccc4c(c3)OCO4)cc12	4	-3	4	-3	-1	-2
C/C(=C\C(=O)c1cccnc1)Nc1ccc(O)cc1	81*	-6	11	-9	11	-5
Cn1nc(C(F)(F)F)c(-c2ccc(Br)cc2)c1NC(=O)c1ccco1	10	1	5	5	29*	4
CCOc1ccc(Br)cc1S(=O)(=O)Nc1ccc(Cl)c(S(=O)(=O)N(CC)c2ccccc2)c1	5	3	3	3	17*	4
C#CCOCCOCCOCCNc1nc(N2CCN(C(=O)[C@H]([C@@H](C)CC)n3cc([C@@H](N)CO)nn3)CC2)nc(N2CCN(C(=O)[C@H](Cc3ccc(O)cc3)n3cc([C@@H](N)CC(C)C)nn3)CC2)n1	25	-1	1	9	-2	-1
COc1cc2c(cc1OC)C(C1C(=O)CC(C)(C)CC1=O)N(C(=O)CCl)CC2 (stereo not given)	1	0	-3	6	17*	-3
Fc1ccccc1C=NNc1nc2ccccc2o1	.	.	-10	.	.	.
CCCOc1ccc(-c2c(C(=O)NN=CC3CC=CCC3)nnn2-c2nonc2N)cc1 (stereo not given)	.	.	3	.	.	.
Cc1cc(C2=NNC(=NCCc3ccccc3)SC2)c(C)n1-c1c(C)n(C)n(-c2ccccc2)c1=O	22	19*	7	2	3	0
O=C(N/N=C/c1cccc(O)c1)c1ccc(NC(=O)C2CCCCC2)cc1	.	.	.	-2	.	.
CCn1c(SCC(=O)NCCOc2ccccc2)nc2ccccc2c1=O	-10	7	28*	8	-1	2
CC(=O)Nc1ccc(OCC(O)Cn2c3ccccc3c3ccccc32)c(C)c1 (stereo not given)	45*	0	4	18	4	7
Oc1oc(-c2ccccc2)nc1/C=N/c1nccs1	-2	-1	.	-8	45*	4
COc1ccc(Cn2c(SCC#N)nc3ccc(N4CCOCC4)cc3c2=O)cc1	71*	5	-21	-8	0	3
Cc1c(/C=N\NC(=O)C2COc3ccccc3O2)c2ccccc2n1C (stereo not given)	21	1	.	.	2	4
Cc1ccccc1NC(=O)NC1(C(=O)NCCCN2CCOCC2)CCCCC1	0	-1	35*	7	0	4
Cc1ccc(-c2cc(C(=O)N/N=C/C=C/c3ccccc3)n[nH]2)s1	10	15*	.	-28	1	8
O=[N+]([O-])c1ccc(C=NNc2ncccc2[N+](=O)[O-])s1	.	.	11	.	.	.
O=C(O)CCCNC(=O)CC1S/C(=N/N=Cc2ccccc2O)NC1=O (stereo not given)	.	.	5	.	.	.
C#CCOCCOCCOCCNc1nc(N2CCOCC2)nc(N2CCN(C(=O)[C@H](Cc3cc4ccccc4[nH]3)n3cc([C@@H](N)Cc4ccc(O)cc4)nn3)CC2)n1	21	-2	23*	9	-3	0
COc1cc(C=NO)ccc1Oc1ccc([N+](=O)[O-])cc1[N+](=O)[O-]	.	.	2	.	.	.
COc1cccc(C=NNC(=O)c2c(-c3ccccc3)noc2C)c1O	.	.	3	.	.	.
Cc1ccc(C(=O)NN=Cc2cccc3ccccc23)cn1	.	.	6	.	.	.
